Data published in ChEMBL document CHEMBL5523765, “Peptidic Boronic Acid Plasmodium falciparum SUB1 Inhibitors with Improved Selectivity over Human Proteasome” (J Med Chem, 2024).
Calls of active or inactive are those of the source. No cut-off for these calls is given here.

How the values were obtained:
[1] = molecular target: T1, Subtilisin-like protease 1 (Plasmodium falciparum, UniProt O61142); assay: Inhibition of recombinant Plasmodium falciparum SUB1 using Ac-CKITAQDDEESC-OH as fluorogenic substrate pre-incubated for 5 mins followed by substrate addition and measured every 3 mins for 60 mins by fluorescence based SpectraMax M5e plate reader
T1 sequence (O61142 whole entry): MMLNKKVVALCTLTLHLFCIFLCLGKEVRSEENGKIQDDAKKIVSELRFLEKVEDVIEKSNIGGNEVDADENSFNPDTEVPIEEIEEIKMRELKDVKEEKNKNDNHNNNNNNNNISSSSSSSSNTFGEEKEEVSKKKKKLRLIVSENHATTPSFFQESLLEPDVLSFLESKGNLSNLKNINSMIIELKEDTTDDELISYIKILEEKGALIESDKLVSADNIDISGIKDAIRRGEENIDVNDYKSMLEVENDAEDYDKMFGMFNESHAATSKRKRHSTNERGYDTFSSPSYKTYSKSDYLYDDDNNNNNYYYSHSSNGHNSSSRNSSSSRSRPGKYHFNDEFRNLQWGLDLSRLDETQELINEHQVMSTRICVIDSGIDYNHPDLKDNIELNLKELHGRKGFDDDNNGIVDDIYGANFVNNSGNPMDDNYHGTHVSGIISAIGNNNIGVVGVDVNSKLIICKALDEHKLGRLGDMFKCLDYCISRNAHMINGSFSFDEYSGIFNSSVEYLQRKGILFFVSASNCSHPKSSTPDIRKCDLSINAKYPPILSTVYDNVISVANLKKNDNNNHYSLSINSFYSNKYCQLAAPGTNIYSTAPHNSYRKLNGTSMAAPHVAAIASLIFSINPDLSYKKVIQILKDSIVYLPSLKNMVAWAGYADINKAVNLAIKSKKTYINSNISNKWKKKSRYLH
Summary of the method: (§1)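 Chymotrypsin-treated recombinant PfSUB1 stock (228 U/mL) was diluted 1:500 in 20 mM Tris-HCl pH 8.2, 150 mM NaCl, 12 mM CaCl2, 25 mM CHAPS. Inhibitor DMSO stocks (500 to 0.01 μM) were diluted 1:100 and preincubated with enzyme for 5 min. Fluorogenic SERA4st1F-6R12 substrate was then added (0.1 μM final), with ex 552/em 580 nm read every 3 min for 60 min.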

[2] = molecular target: T1, Subtilisin-like protease 1; assay: Inhibition of Plasmodium falciparum SUB1; summary of the method: as §1
[3] = molecular target: T2, Proteasome Macropain subunit MB1 (Homo sapiens, UniProt P28074); assay: Inhibition of human 20s proteasome beta5 subunit mediated chymotrypsin-like activity using LLVY-R110 as substrate measured every three mins for 1 hr by fluorescence based SpectraMax M5e plate reader
T2 sequence (P28074 whole entry): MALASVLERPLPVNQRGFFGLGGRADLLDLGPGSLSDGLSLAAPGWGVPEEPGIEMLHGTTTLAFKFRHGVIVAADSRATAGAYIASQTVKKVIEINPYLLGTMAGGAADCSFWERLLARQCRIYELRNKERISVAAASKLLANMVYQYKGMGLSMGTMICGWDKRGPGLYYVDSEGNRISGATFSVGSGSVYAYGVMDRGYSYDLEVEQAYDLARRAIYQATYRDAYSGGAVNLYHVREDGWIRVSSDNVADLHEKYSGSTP
Summary of the method: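 Purified human 20S proteasome was diluted in TBS pH 7.4 to a 0.44 μM intermediate stock. Serial DMSO dilutions of inhibitor (1 μL) went into a 100 μL reaction with LLVY-R110 substrate, and 1 μL of proteasome stock was added to start.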

[4] = Selectivity ratio IC50 for human 20s proteasome beta5 subunit mediated chymotrypsin-like activity to IC50 for Plasmodium falciparum SUB1
[5] = molecular target: T3, Subtilisin-like protease 1 (Plasmodium falciparum) (UniProt O61142); assay: Inhibition of recombinant Plasmodium falciparum SUB1 using Ac-CKITAQDDEESC-OH as fluorogenic substrate at 1 uM pre-incubated for 5 mins followed by substrate addition and measured every 3 mins for 60 mins by fluorescence based SpectraMax M5e plate reader; details: time 65.0 min
T3 sequence (whole entry): T1 sequence (O61142 whole entry)

CC[C@H](C)[C@H](NC(=O)[C@@H](NC(=O)c1ccccc1)C1CCCC1)C(=O)NCC(=O)N[C@@H](C)B(O)O
IC50 [1]: 3.2 nM

CC(=O)N[C@H](C(=O)N[C@H](C(=O)NCC(=O)N[C@@H](C)B(O)O)[C@@H](C)O)C1CCCC1
IC50 [2]: 9.3 nM

CC(=O)N[C@H](C(=O)N[C@H](C(=O)NCC(=O)N[C@H]1CCC(=O)OB1O)[C@@H](C)O)C1CCCC1
IC50 [3]: 35600 nM
Ratio IC50 [4]: 1900
IC50 [2]: 18.7 nM

CC(C)C[C@H](NC(=O)[C@H](Cc1ccccc1)NC(=O)c1cnccn1)B(O)O
inhibition [5]: inactive

CC[C@H](C)[C@H](NC(=O)[C@@H](NC(=O)c1cc(C)cc(C)c1)C1CCCC1)C(=O)NCC(=O)N[C@H]1CCC(=O)OB1O
IC50 [3]: 1000 nM
